According to article PMC3817951 (Journal of immunology (Baltimore, Md. : 1950), 2013):
“And” between values parts separate entries of the source, which are not always exact repeats. Identical values can stand only once. “Also recorded” adds a separate entry of the source. Like-named read-outs stand apart in the source and are kept apart here.

Key:
[1] = tested on: murine iNKT hybridoma N38-2C12 (Vα14Vβ8.2b); test: In vitro stimulation of iNKT hybridoma 2C12 with glycolipid pulsed BMDCs; type: cell-based, mouse; conditions: for IL-2 production (ELISA): BMDCs loaded 100 ng/ml for 20 h, co-culture with 2C12 for 16 hours
Summary of the method: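 Hybridoma kept in cDMEM (DMEM, 10% FCS, glutamine, pen/strep, 2-mercaptoethanol). BMDCs grown 10 days with GM-CSF, pulsed 20 h with 100 ng/ml glycolipid. 5×10^4 hybridoma cells plus 10^5 BMDCs at 37°C. Secreted IL-2 by ELISA at 16 h (n=6). Intracellular IL-2 at 4 h. TCRβ by flow at 24 h with CD45.1 BMDCs, gated CD45.2+CD45.1−7AAD−.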

[2] = tested on: TCR; test: Surface plasmon resonance: TCR binding to mCD1d-glycolipid complexes; design: species or system mouse; conditions: for Kd: SPR, TCR towards glycolipid presented by mCD1d, 25°C, Langmuir 1:1 model
Summary of the method: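 Biotinylated birA-tagged mouse CD1d loaded overnight with 6-fold molar excess glycolipid (DMSO stock 1 mg/ml). 500–600 RU of complex captured on streptavidin chip. TCR injected at 0.0156–2 μM in 10 mM Hepes, 150 mM NaCl, 3 mM EDTA, pH 7.4, for 1.5–3 min. Dissociation 45 min at 25°C. Empty-CD1d reference subtracted, Langmuir 1:1 fit. Three runs, separate TCR preparations.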

[3] = tested on: iNKT cells; type: in vivo, C57BL/6 mice; conditions: for IFN-γ levels (Figure 2 panel b, IL-12 panel): at 16 hours
[4] = tested on: B16 melanoma cells; test: B16 melanoma lung metastasis model; type: in vivo, mice; conditions: 10 000 BMDCs loaded with glycolipid
Summary of the method: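 C57BL/6 mice aged 5–12 weeks. B16 cells grown in advanced RPMI with 10% FCS, glutamine and pen/strep, lifted with cell dissociation buffer and washed twice. 2x10^5 or 4x10^5 cells were injected i.v. into the tail vein within 30 min of harvest. Glycolipid-pulsed BMDCs given i.v. (6x10^4 or 1x10^4). Mice killed at day 14 and lungs removed for scoring.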

[5] = tested on: iNKT cells; type: in vivo, C57BL/6 mice; conditions: for serum IFN-γ levels / serum IL-12 levels: 16 hours after injection of 5 μg glycolipid (i.p.)
Summary of the method: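 C57BL/6 mice aged 5–12 weeks received 5 μg glycolipid i.p. in PBS. Glycolipid solubilised in PBS or vehicle (sucrose/deoxycholate/Tween 20), heated 20 min at 80°C, sonicated 10 min. Serum cytokines measured 16 h after injection. Mean ± s.e.m. of at least sixteen mice, pooled from two independent experiments.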

[6] = tested on: human iNKT cells; type: cell-based
Summary of the method: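 Sorted, expanded iNKT cells from healthy adult donors. Autologous PBMCs isolated by density centrifugation, incubated overnight with glycolipid (100 ng/ml), washed and irradiated (40 Gy). 5x10^4 iNKT cells cultured with 10^5 PBMCs in RPMI 1640 plus 10% human AB serum, pyruvate, non-essential amino acids and pen/strep. Supernatant cytokines at 24 h by cytometric bead array. Data pooled from two experiments, two donors.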

[7] = tested on: spleen DCs (CD11c CD11b double positive); test: Co-stimulatory marker expression on spleen DCs; type: in vivo, mouse
[8] = tested on: CD1d; conditions: compared with CD1d-α-GalCer complexes; cited from earlier work
[9] = tested on: CD1d; test: Cellular assay of stability of the glycolipid-CD1d complex; type: cell-based, mouse; conditions: BMDCs loaded 100 ng/mL 20 hours, wash-off 4h to 48h
Summary of the method: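 BMDCs grown 10 days with GM-CSF, then pulsed 20 h with 100 ng/mL glycolipid and washed. Cells were held in medium for 4–48 h, and released glycolipid was washed off. They were then co-cultured with 2C12 hybridoma (5×10^4 hybridoma:10^5 BMDCs, cDMEM, 37°C). IL-2 in the medium, normalised to the 4 h point, indicates remaining loaded CD1d. Mean ± s.e.m., n=6.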

[10] = 600 000 glycolipid-pulsed BMDCs, at 16 and 24 hours
[11] = 600 000 glycolipid-pulsed BMDCs
[12] = 100 ng/ml loading, 24hrs, compared to α-GalCer
[13] = 10 000 pulsed BMDCs, 16 hours, compared to NU-α-GalCer and α-GalCer

Which “IL-2 production (ELISA)” value [1] does the source give for CCCCCCCCCCCCCCCCCCCCCCCCCC(=O)N[C@@H](CO[C@H]1O[C@H](COC(=O)Nc2ccc(Cl)cc2)[C@H](O)[C@H](O)[C@H]1O)[C@H](O)[C@H](O)CCCCCCCCCCCCCC [4ClPhC-α-GalCer, α-GalCer-6″-(4-chlorophenyl)carbamate] here?
The value was “significantly differ from α-GalCer”.

What about the reduced binding affinity ([2]; 49 nM vs. 25 nM) of the same compound?
The reduced binding affinity was 2 fold.

And the Kd [2]?
The Kd was 49.3 ± 0.3 nM.

What about the “serum IFN-γ levels” value [3, 10] of the same compound?
Its value is “significantly higher compared to NU-α-GalCer”.

And the “IFN-γ levels (Figure 2 panel b, IL-12 panel)” value [3, 11]?
The value was “significantly higher compared to α-GalCer”.

Which “IL-2 production (ELISA)” value [1] does the source give for CCCCCCCCCCCCCCCCCCCCCCCCCC(=O)N[C@@H](CO[C@H]1O[C@H](COC(=O)Nc2cccc3ccccc23)[C@H](O)[C@H](O)[C@H]1O)[C@H](O)[C@H](O)CCCCCCCCCCCCCC [NC-α-GalCer, α-GalCer-6″-(1-naphthyl)carbamate] here?
Its value is “significantly differ from α-GalCer”.

What about the Kd [2] of the same compound?
The Kd was 37 nM and 37.1 nM.

For CCCCCCCCCCCCCCCCCCCCCCCCCC(=O)N[C@@H](CO[C@H]1O[C@H](CNC(=O)Nc2cccc3ccccc23)[C@H](O)[C@H](O)[C@H]1O)[C@H](O)[C@H](O)CCCCCCCCCCCCCC [NU-α-GalCer, α-GalCer-6″-(1-naphthyl)urea], which “lung nodules / anti-metastatic activity” value [4] is on record?
The value was “significantly stronger compared to α-GalCer”.

And the “serum IFN-γ levels” value [5]?
Its value is “significantly lower; also recorded: comparable or slightly lower”.

And the “IL-2 production (ELISA)” value [1]?
The value was “higher IL-2 levels; also recorded: significantly differ from α-GalCer”.

And the “serum IFN-γ levels” value [3, 10]?
The value was “significantly higher compared to α-GalCer”.

What about the “IFN-γ levels (Figure 2 panel b, IL-12 panel)” value [3, 11] of the same compound?
The value was “significantly higher compared to α-GalCer”.

Which results are given for CCCCCCCCCCCCCCCCCCCCCCCCCC(=O)N[C@@H](CO[C@H]1O[C@H](COC(=O)Nc2ccncc2)[C@H](O)[C@H](O)[C@H]1O)[C@H](O)[C@H](O)CCCCCCCCCCCCCC [PyrC-α-GalCer, α-GalCer-6″-(pyridin-4-yl)carbamate]?
IFN-γ production [6, 12]: slightly elevated; IL-4 production [6, 12]: less production; IL-12 production [6, 12]: slightly elevated; IL-13 production [6, 12]: less production; Th1-biased cytokine secretion ([6]; purified human iNKT cells, more IFN-γ and IL-12 and less IL-4 and IL-13 compared to α-GalCer): able to induce Th1-biased cytokine secretion; lung nodules / anti-metastatic activity [4]: superior in preventing tumor metastasis; also recorded: reduce the amount of noduli even significantly better; serum IL-12 levels [5]: significantly higher IL-12 levels than NU-α-GalCer; increase of IL-12 levels ([5]; PyrC-α-GalCer administration, mode and comparator not stated at place): 10 fold; IL-2 production (ELISA) [1]: significantly differ from α-GalCer; CD40 and OX40L expression ([7]; spleen DCs): induces early CD40 and OX40L upregulation; Kd [2]: 25 ± 3 nM; serum IFN-γ levels [3, 13]: significantly higher; serum IL-12 levels [3, 13]: significantly higher; serum IFN-γ levels [3, 10]: significantly higher compared to NU-α-GalCer; serum IL-12 levels [3, 10]: even after 24 hours markedly higher than for NU-α-GalCer; also recorded: significantly higher compared to NU-α-GalCer; course of IFN-γ level over time ([3]; glycolipid pulsed BMDCs, in contrast to 4ClPhC-α-GalCer and NU-α-GalCer): increased up to 24 hours after injection

With CCCCCCCCCCCCCCCCCCCCCCCCCC(=O)NC(CC1OC(CO)C(O)C(O)C1O)C(O)C(O)CCCCCCCCCCCCCC (stereo not drawn) [α-C-GalCer] as the compound, how does the TCRβ expression ([1]; 2C12, 24 hours after coculture with glycolipid-pulsed CD45.1 BMDCs) read?
Its TCRβ expression is “clear TCRb downregulation”.

What about the “IL-2 production (ELISA)” value [1] of the same compound?
Its value is “higher IL-2 levels”.

What about the “half-life in vivo of complex with CD1d” value [8] of the same compound?
Its value is “much longer half-life in vivo”.

What about the “stability of glycolipid-CD1d complex (IL-2 normalized to 4 hours after wash off)” value [9] of the same compound?
Its value is “much slower decay compared to α-GalCer”.

Which “serum IFN-γ levels” value [5] does the source give for CCCCCCCCCCCCCCCCCCCCCCCCCC(=O)N[C@@H](CO[C@H]1O[C@H](CO)[C@H](O)[C@H](O)[C@H]1O)[C@H](O)[C@H](O)CCCCCCCCCCCCCC [α-GalCer, alpha galactosyl ceramide, reference compound] here?
The value was “significantly lower”.

What about the “serum IL-12 levels” value [5] of the same compound?
Its value is “significantly lower”.

And the “CD80 and CD86 expression” value ([7]; dendritic cell surface)?
The value was “induced upregulation of both CD80 and CD86”.

What about the Kd [2] of the same compound?
The Kd was 26 nM and 26.4 nM.
